Assay outcomes deposited in PubChem by several laboratories.
T cruzi inh = T. cruzi replication inhibition; AID 1885; actives 1.4% (n = 300,000); T. cruzi beta-gal in NIH3T3, luminescence, 90 h; inhibition, % (test concentration not listed);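 active = mean inhibition across valid replicates above about 55%, limit read from the data; inconclusive = mean below that limit but half or more replicates reach it; inactive = mean below it, under half of replicates reach it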;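 also: signal also drops with host cell toxicity which is not excluded here; 0% = plate median of DMSO wells and 100% = zero luminescence signal; higher percent means less beta-gal luminescence so fewer parasites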
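Read-out: Parasite load inhibition, % | Test system: Mouse NIH/3T3 fibroblasts infected with β-gal-expressing T. cruzi Tulahuen C4 | Amount: 5,000 cells/well | Medium: DMEM, 2% fetal bovine serum | Signal: GalScreen β-gal luminescence, detergent lysis, 60 min | Timing: 3 h attach, ≥90 h co-culture | Also added: Tulahuen C4 trypomastigotes, 5000/well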
JMJD2C inh = human JMJD2C demethylase inhibition. Q9H3R0. GST-JMJD2C(1-420) H3K9me3 demethylation, DELFIA europium. inhibition, % at 2.35 µM. actives 0.069% (n = 330,000). AID 2099;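 active = more than half of a compound's replicate wells show inhibition beyond 50%, single wells judged on their own value; inconclusive = some, but no more than half, of replicates pass 50% inhibition; inactive = no replicate passes 50% inhibition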;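 also: signal counts dimethyl H3K9 product captured on neutravidin plate; 0% = median of DMSO wells and 100% = 0.3 times that DMSO median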
Target sequence (Q9H3R0 1-420 limits assumed): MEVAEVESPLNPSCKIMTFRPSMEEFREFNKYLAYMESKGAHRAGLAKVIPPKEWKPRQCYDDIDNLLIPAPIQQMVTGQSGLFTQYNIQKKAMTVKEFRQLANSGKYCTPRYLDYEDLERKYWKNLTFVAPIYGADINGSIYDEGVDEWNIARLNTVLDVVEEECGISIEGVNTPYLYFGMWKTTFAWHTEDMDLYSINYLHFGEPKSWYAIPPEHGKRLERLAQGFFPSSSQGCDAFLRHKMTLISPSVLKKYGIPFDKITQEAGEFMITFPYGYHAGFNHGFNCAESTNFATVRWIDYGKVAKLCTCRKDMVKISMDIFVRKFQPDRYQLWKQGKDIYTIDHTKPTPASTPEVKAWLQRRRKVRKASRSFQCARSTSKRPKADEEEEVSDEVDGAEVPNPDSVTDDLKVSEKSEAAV
pCIP destab = p/CIP protein destabilization; F442A p/CIP-EGFP cells, EGFP fluorescence, 16 h; decrease of EGFP signal, % at 10 µM; Q05BA5; actives 0.01% (n = 290,000);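 active = EGFP signal decrease of at least 30% at 10 µM or well 3 SD below plate mean, unless failing retest; inactive = the rest, including hits failing retest or dose response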
PP5 primary = PP5 (human) phosphatase inhibition | actives 0.18% (n = 320,000) | inhibition, % at 6.7 µM | purified PP5c, OMFP substrate fluorescence;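 active = inhibition above the campaign's mean inhibition across all tested compounds plus 3 SD, cut at about 9.5% in these data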;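 also: 0% = DMSO only and 100% = 100 µM cantharidin control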
Fh CTSL1 inh = counter-screen for PFM18AAP inhibitors: inhibitors of F. hepatica cathepsin L1; recombinant F. hepatica cathepsin L1, Z-Leu-Arg-MCA fluorescence; inhibition, % at 5.96 µM; actives 0.49% (n = 300,000);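 active = inhibition above the mean of all tested compounds plus 3 SD, set per screening campaign, cut at about 17% in these data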;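 also: 0% = plate median of test compound wells and 100% = 1 µM Z-Phe-Ala-diazomethylketone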
H9c2 protect = modulators protecting cardiomyocytes from myocardial damage. actives 0.63% (n = 360,000). H9c2 cardiomyocytes, H2O2 injury protection, ATPLite, 2 h. protection from H2O2 cell death, % at 20 µM;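 active = compounds giving at least 50% protection of heart cells from peroxide-induced death in the single-dose screen, raw or plate-pattern-corrected value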;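 also: 0% = DMSO wells with peroxide and 100% = DMSO wells without peroxide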
Numbers without * were called inactive. Only some compounds are listed: those with a hit (about 2.4% of all), similar ones and a draw of the others.

How did COc1ccc(SCCc2ccncc2)cc1 do in these assays?
T cruzi inh: 69.8*; JMJD2C inh: 29.8; pCIP destab: -7.5; PP5 primary: -0.2; Fh CTSL1 inh: -1.0; H9c2 protect: 8.5

What do the screens show for `CN(Cc1ccccc1)C(=O)c1ccccc1N(C)S(=O)(=O)c1ccccc1`?
H9c2 protect: -1.1

Results for CCNC(=S)NS(=O)(=O)c1ccc(C)cc1 ?
T cruzi inh: -27.7; JMJD2C inh: -4.0; pCIP destab: -7.4; PP5 primary: 0.6; Fh CTSL1 inh: -5.4; H9c2 protect: -1.1

Results for Cc1c(-c2ccccc2)oc2c(C(=O)OCC(=O)Nc3ccc(C(N)=O)cc3)cccc2c1=O ?
T cruzi inh: 0.4; JMJD2C inh: -0.3; pCIP destab: -14.0; PP5 primary: 0.8; Fh CTSL1 inh: -3.8; H9c2 protect: 74.0*

Results for COC(=O)c1ccc(-c2ccco2)n1Cc1ccccc1Cl ?
T cruzi inh: -7.4; JMJD2C inh: -3.7; pCIP destab: -4.1; PP5 primary: 1.9; Fh CTSL1 inh: -1.9; H9c2 protect: -3.4

What do the screens show for `Cc1c(C(=O)N2CC3(CC(c4cccc(NC(=O)CC(c5ccccc5)c5ccccc5)c4)=NO3)C[C@@H]2C(N)=O)cc([N+](=O)[O-])cc1[N+](=O)[O-]` (some centres not stated)?
T cruzi inh: 67.2*; JMJD2C inh: 5.4; pCIP destab: 1.6; PP5 primary: 4.1; Fh CTSL1 inh: -1.3; H9c2 protect: -4.4

What do the screens show for `O=C(CSc1n[nH]c(-c2ccccc2Cl)n1)NC1CCCCC1`?
T cruzi inh: -7.6; JMJD2C inh: 7.1; pCIP destab: -7.1; PP5 primary: -4.0; Fh CTSL1 inh: -5.0; H9c2 protect: 15.0

What do the screens show for `COc1ccc(C2CC(c3cccs3)=NN2c2nc(-c3ccccc3)cs2)cc1OC` (configuration not stated)?
T cruzi inh: 9.1; JMJD2C inh: -3.7; pCIP destab: -13.1; PP5 primary: 2.3; Fh CTSL1 inh: 34.2*; H9c2 protect: 7.5

How did N#Cc1c(N(CCO)CCO)nc(N)c2c(N)nc3c(c12)CC(=O)N3CC1CCCO1 (configuration not stated) do in these assays?
T cruzi inh: -2.0; JMJD2C inh: -8.9; pCIP destab: -7.8; PP5 primary: 8.2; Fh CTSL1 inh: -3.1; H9c2 protect: -4.7

How did O=C1c2ccccc2COc2ccc(O)cc21 do in these assays?
T cruzi inh: -12.0; JMJD2C inh: -1.9; pCIP destab: -4.8; PP5 primary: 1.2; Fh CTSL1 inh: 21.0*; H9c2 protect: 6.5

How did CCN(Cc1ccccc1)C(c1ccncc1)c1nnnn1C(C)(C)C (configuration not stated) do in these assays?
T cruzi inh: 11.6; JMJD2C inh: 22.8; pCIP destab: 7.9; PP5 primary: -0.6; Fh CTSL1 inh: 2.8; H9c2 protect: 0.4

Results for Cc1ccc2c(c1)C(=O)N1c3cc(C)c(C)cc3NC(=O)C1C(=O)N2 (configuration not stated) ?
H9c2 protect: 2.9

What do the screens show for `C=CCn1c(O)c(N=NC(=S)Nc2ccc(OC)cc2)c2ccccc21`?
T cruzi inh: 43.2; JMJD2C inh: 5.2; pCIP destab: 2.1; PP5 primary: 7.0; Fh CTSL1 inh: 11.3; H9c2 protect: 56.5*

Results for Cc1[nH]c(C)c(S(=O)(=O)N2CCCCC2C)c1C(=O)N1CCCC1 (configuration not stated) ?
T cruzi inh: -25.6; JMJD2C inh: 9.1; pCIP destab: -6.6; PP5 primary: -1.0; Fh CTSL1 inh: 2.5; H9c2 protect: 4.3

How did COc1cc(NC(=O)C[n+]2ccc(C(=O)c3ccccc3)cc2)cc(OC)c1 do in these assays?
JMJD2C inh: -2.9; H9c2 protect: 10.4

Results for CC(Oc1ccc(Br)cc1)C(=O)NC1CCN(Cc2ccccc2)CC1 (configuration not stated) ?
T cruzi inh: 57.7*; JMJD2C inh: 2.3; PP5 primary: 0.8; Fh CTSL1 inh: -5.8; H9c2 protect: -1.9

How did N#Cc1cccc2c1-c1ccccc1/C2=N/NC(N)=O do in these assays?
T cruzi inh: 16.2; JMJD2C inh: 2.9; pCIP destab: 3.5; PP5 primary: 2.2; Fh CTSL1 inh: -2.9; H9c2 protect: 56.5*

Results for CN1CCN(C(CNS(=O)(=O)c2ccc(F)cc2)c2cccnc2)CC1 (configuration not stated) ?
T cruzi inh: 31.2; JMJD2C inh: 5.1; pCIP destab: -6.9; PP5 primary: 0.5; Fh CTSL1 inh: 0.3; H9c2 protect: 3.8

How did COc1ccc(-n2c(-c3ccc(Cl)cc3)c[n+]3c2CCc2ccccc2-3)cc1 do in these assays?
T cruzi inh: 73.9*; JMJD2C inh: 6.5; pCIP destab: -15.7; PP5 primary: 3.4; Fh CTSL1 inh: -1.6; H9c2 protect: -12.5

How did O=S(=O)(NCC(c1cccnc1)N1CCN(c2ccc(F)cc2)CC1)c1ccccc1 (configuration not stated) do in these assays?
T cruzi inh: 58.7*; JMJD2C inh: -14.4; PP5 primary: -1.0; Fh CTSL1 inh: -1.2; H9c2 protect: 1.7

How did COC(=O)C1Cc2ccccc2CN1C(=O)CCl (configuration not stated) do in these assays?
T cruzi inh: -10.1; JMJD2C inh: -25.5; pCIP destab: -2.9; PP5 primary: -2.3; Fh CTSL1 inh: 47.7*; H9c2 protect: -9.7

How did CCOc1ccc(N(CC(=O)Nc2cccc(C)c2C)S(=O)(=O)c2c(C)[nH]c(=O)[nH]c2=O)cc1 do in these assays?
T cruzi inh: -10.0; JMJD2C inh: -0.5; pCIP destab: -10.5; PP5 primary: 1.5; Fh CTSL1 inh: 4.8; H9c2 protect: -3.9

How did O=C(NC(=S)NNC(=O)[C@H]1C[C@@H]1c1ccccc1)c1cccc(F)c1 do in these assays?
T cruzi inh: 58.3*; JMJD2C inh: -20.2; pCIP destab: -8.5; PP5 primary: 2.0; Fh CTSL1 inh: -1.5; H9c2 protect: 7.3

How did O=C(O)Cc1cn(Cc2cccc(Cl)c2)c2ccccc12 do in these assays?
T cruzi inh: -8.9; JMJD2C inh: inactive; pCIP destab: -0.4; PP5 primary: -2.4; Fh CTSL1 inh: 5.1; H9c2 protect: 0.7

What do the screens show for `CCOC(=O)c1[nH]c(C)c(C(=O)OCC)c1C`?
T cruzi inh: -1.5; JMJD2C inh: -0.1; pCIP destab: -10.4; PP5 primary: 1.6; Fh CTSL1 inh: -3.3; H9c2 protect: -7.1

Results for CC(O)[C@H](NC(=O)C1(c2ccccc2)CCN(C(=O)OC(C)(C)C)CC1)C(=O)O (some centres not stated) ?
T cruzi inh: -1.1; JMJD2C inh: 4.9; pCIP destab: -2.1; PP5 primary: 3.5; Fh CTSL1 inh: 29.5*; H9c2 protect: 6.0

How did CCN1C[C@@H]2[C@@H]3C(=O)N(Cc4ccccc4)C(=O)[C@@H]3[C@](C)(C1=O)N2C(=O)c1ccc(Br)cc1 do in these assays?
H9c2 protect: 8.5

How did CCn1c(/C=C/c2c[nH]c3ccccc23)nc2ccccc2c1=O do in these assays?
T cruzi inh: 2.5; JMJD2C inh: 0.1; pCIP destab: -2.8; PP5 primary: 2.4; Fh CTSL1 inh: 0.1; H9c2 protect: 8.1

How did Cc1noc(/C=C/N(C)C)c1S(=O)(=O)N1CCCC(C(=O)N2CCCCC2)C1 (configuration not stated) do in these assays?
T cruzi inh: 11.6; JMJD2C inh: 35.2; pCIP destab: -12.5; PP5 primary: 0.0; Fh CTSL1 inh: 1.9; H9c2 protect: 3.5
